Our source for the Activity, inhibition and IC50 values is ChEMBL document CHEMBL1153088, “Discovery of benzo[g]indol-3-carboxylates as potent inhibitors of microsomal prostaglandin E(2) synthase-1” (Bioorg Med Chem, 2009).

Assay [1] deals with T1, Prostaglandin E synthase (Homo sapiens) (UniProt O14684).
T1 sequence (whole entry): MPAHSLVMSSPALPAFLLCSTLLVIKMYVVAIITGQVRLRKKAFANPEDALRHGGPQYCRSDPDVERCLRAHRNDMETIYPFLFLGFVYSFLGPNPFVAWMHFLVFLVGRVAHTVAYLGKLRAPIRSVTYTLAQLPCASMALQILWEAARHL
In words: Inhibition of mPGES1 in IL1-beta induced human A549 cell microsomal membrane at 10 uM assessed as enzyme residual activity by PGE2 formation assay relative to untreated control. Format: microsomes. As to conditions: Microsome. The essentials:
(§1)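 Microsomes from A549 cells treated with IL-1β (1 ng/ml, 72 h) were used at 50 µg/ml in 0.1 M potassium phosphate pH 7.4 with 2.5 mM glutathione. Compound (DMSO 1% final) was preincubated 15 min at 4 °C, then PGH2 was added (20 µM final) for 1 min at 4 °C.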

In assay [2] the target is T2, Prostaglandin G/H synthase 1 (Ovis aries) (UniProt P05979).
T2 sequence (whole entry): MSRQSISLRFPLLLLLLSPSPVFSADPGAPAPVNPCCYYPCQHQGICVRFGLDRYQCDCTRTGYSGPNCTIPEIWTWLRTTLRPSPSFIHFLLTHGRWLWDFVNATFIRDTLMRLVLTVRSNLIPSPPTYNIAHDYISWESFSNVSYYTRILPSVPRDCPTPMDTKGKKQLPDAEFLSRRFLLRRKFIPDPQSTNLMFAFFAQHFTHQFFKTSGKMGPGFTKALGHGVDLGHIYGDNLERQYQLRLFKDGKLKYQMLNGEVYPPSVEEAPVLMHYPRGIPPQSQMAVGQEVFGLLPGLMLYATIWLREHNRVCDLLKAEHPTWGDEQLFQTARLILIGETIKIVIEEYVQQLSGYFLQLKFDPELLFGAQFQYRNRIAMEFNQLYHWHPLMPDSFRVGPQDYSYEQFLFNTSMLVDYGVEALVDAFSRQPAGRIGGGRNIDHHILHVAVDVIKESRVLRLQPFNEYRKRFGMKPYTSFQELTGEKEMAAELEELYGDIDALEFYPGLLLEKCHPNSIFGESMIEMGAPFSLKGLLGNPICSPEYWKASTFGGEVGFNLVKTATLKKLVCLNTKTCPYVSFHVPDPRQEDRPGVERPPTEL
In words: Inhibition of ovine COX1 assessed as residual enzyme activity at 10 uM relative to untreated control. A digest of the protocol:
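Purified ovine COX-1 (50 units) in 1 ml of 100 mM Tris pH 8 containing 5 mM glutathione, 5 µM hemoglobin and 100 µM EDTA was preincubated with compound for 5 min at 4 °C and prewarmed 60 s at 37 °C. The reaction was started with 5 µM AA and run 5 min at 37 °C, and 12-HHT was analysed by HPLC.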

For another assay, the target named is T3, Prostaglandin E synthase (Homo sapiens, UniProt O14684).
T3 sequence (O14684 whole entry): T1 sequence (whole entry)
The assay can be described thus: Inhibition of mPGES1 in IL1-beta induced human A549 cell microsomal membrane assessed as blockade of conversion of PGH2 to PGE2. The class given is microsomes, Microsome. The essentials:
as §1

Assay [3] addresses T1, Prostaglandin E synthase (Homo sapiens). In words: Inhibition of mPGES1 in IL1-beta induced human A549 cells assessed as PGE2 production at 30 uM preincubated for 10 mins. Format: cell-based. Details: scale not given: the % may be the effect or the level left. A digest of the protocol:
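Intact IL-1β-induced A549 cells (4×10^6/ml PBS, 1 mM CaCl2) were preincubated with compound (DMSO ≤0.3%) for 10 min at 37 °C. [3H]PGE2 was separated by RP-18 SPE/HPLC and counted by liquid scintillation.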

Active and inactive are the calls of the source. The rule behind the calls is not given here.

As for `CCOC(=O)c1c(Cc2cccc(Cl)c2)[nH]c2ccc(O)cc12`, in assay [1], the Activity turned out to be 55%.
`CCOC(=O)c1c(Cc2cccc(Br)c2)[nH]c2c1cc(O)c1ccccc12`: the Activity in assay [2] was 82%.
On to `CCOC(=O)c1c(Cc2cccc(Cl)c2)[nH]c2c1cc(O)c1cc(OC)c(OC)cc12`, for which the inhibition result in assay [2] is “inactive”.
Consider `CCOC(=O)c1c(Cc2cccc(F)c2)[nH]c2c1cc(O)c1ccccc12`, for which the inhibition result in assay [2] is “inactive”. Moreover, the IC50 on Prostaglandin E synthase is 500 nM. Besides, the Activity in assay [1] came out at 5%.
For the molecule `CCOC(=O)c1c(Cc2ccc(Cl)cc2)[nH]c2c1cc(O)c1ccccc12`, the Activity in assay [2] and in assay [1] was 26% in each case. For the same molecule, the IC50 at Prostaglandin E synthase is 3400 nM.
Turning to `CCOC(=O)c1c(CCc2cccc(Cl)c2)[nH]c2ccc(O)cc12`, the Activity in assay [1] came out at 65%.
`CCOC(=O)c1c(Cc2cccc(Cl)c2)n(Cc2ccccc2)c2c1cc(O)c1ccccc12`: the inhibition entry in assay [1] is “inactive”. Besides, the Activity in assay [3] came to 35%.
Regarding `CCOC(=O)c1c(CCc2cccc(Cl)c2)[nH]c2c1cc(O)c1ccccc12`, in assay [1], the Activity came out at 57%.
`CCOC(=O)c1c(Cc2cccc(Cl)c2)n(-c2ccc(-c3ccccc3)cc2)c2ccc(O)cc12`: in assay [2], the inhibition entry is “inactive”. In addition, at Prostaglandin E synthase, the IC50 was 3100 nM. The Activity in assay [1] was found to be 25%.
With `CCOC(=O)c1c(Cc2cccc(Cl)c2)[nH]c2c1cc(O)c1ccc(-c3ccccc3)cc12`, the Activity in assay [2] came out at 66%; in assay [1], 28%. On Prostaglandin E synthase, the IC50 turned out to be 2800 nM.
For `CCOC(=O)c1c(Nc2cccc(Cl)c2)[nH]c2ccc(O)cc12`, the Activity in assay [1] was 83%.
Consider `CCOC(=O)c1c(Cc2cccc(OC)c2)[nH]c2c1cc(O)c1ccccc12`, for which the Activity in assay [2] came to 89%.
